In data set [1] the test system is Mus musculus. As to the kind of experiment: In vivo inhibition of Nav1.7 in C57/BL6 mouse model of histamine-induced pruritis assessed as reduction in scratching bouts at 10 mg/kg, […] dosed 2 hrs before histamine challenge and measured for 15 mins relative to control. The data set is classed as functional.
Data set [2] addresses Sodium channel protein type 9 subunit alpha (Homo sapiens, UniProt Q15858). The data set is described as follows: Inhibition of human Nav1.7 expressed in HEK293 cells at holding potential of -125 mV […] by patchxpress-based electrophysiology assay. The data set is classed as cell-based.
In data set [3] the target is Sodium channel protein type 4 subunit alpha (Homo sapiens, UniProt P35499). The data set is described as follows: Inhibition of human Nav1.4 expressed in HEK293 cells at holding potential of -125 mV […] by patchxpress-based electrophysiology assay. It is filed as cell-based.
Sodium channel protein type 4 subunit alpha, sequence (P35499 whole entry): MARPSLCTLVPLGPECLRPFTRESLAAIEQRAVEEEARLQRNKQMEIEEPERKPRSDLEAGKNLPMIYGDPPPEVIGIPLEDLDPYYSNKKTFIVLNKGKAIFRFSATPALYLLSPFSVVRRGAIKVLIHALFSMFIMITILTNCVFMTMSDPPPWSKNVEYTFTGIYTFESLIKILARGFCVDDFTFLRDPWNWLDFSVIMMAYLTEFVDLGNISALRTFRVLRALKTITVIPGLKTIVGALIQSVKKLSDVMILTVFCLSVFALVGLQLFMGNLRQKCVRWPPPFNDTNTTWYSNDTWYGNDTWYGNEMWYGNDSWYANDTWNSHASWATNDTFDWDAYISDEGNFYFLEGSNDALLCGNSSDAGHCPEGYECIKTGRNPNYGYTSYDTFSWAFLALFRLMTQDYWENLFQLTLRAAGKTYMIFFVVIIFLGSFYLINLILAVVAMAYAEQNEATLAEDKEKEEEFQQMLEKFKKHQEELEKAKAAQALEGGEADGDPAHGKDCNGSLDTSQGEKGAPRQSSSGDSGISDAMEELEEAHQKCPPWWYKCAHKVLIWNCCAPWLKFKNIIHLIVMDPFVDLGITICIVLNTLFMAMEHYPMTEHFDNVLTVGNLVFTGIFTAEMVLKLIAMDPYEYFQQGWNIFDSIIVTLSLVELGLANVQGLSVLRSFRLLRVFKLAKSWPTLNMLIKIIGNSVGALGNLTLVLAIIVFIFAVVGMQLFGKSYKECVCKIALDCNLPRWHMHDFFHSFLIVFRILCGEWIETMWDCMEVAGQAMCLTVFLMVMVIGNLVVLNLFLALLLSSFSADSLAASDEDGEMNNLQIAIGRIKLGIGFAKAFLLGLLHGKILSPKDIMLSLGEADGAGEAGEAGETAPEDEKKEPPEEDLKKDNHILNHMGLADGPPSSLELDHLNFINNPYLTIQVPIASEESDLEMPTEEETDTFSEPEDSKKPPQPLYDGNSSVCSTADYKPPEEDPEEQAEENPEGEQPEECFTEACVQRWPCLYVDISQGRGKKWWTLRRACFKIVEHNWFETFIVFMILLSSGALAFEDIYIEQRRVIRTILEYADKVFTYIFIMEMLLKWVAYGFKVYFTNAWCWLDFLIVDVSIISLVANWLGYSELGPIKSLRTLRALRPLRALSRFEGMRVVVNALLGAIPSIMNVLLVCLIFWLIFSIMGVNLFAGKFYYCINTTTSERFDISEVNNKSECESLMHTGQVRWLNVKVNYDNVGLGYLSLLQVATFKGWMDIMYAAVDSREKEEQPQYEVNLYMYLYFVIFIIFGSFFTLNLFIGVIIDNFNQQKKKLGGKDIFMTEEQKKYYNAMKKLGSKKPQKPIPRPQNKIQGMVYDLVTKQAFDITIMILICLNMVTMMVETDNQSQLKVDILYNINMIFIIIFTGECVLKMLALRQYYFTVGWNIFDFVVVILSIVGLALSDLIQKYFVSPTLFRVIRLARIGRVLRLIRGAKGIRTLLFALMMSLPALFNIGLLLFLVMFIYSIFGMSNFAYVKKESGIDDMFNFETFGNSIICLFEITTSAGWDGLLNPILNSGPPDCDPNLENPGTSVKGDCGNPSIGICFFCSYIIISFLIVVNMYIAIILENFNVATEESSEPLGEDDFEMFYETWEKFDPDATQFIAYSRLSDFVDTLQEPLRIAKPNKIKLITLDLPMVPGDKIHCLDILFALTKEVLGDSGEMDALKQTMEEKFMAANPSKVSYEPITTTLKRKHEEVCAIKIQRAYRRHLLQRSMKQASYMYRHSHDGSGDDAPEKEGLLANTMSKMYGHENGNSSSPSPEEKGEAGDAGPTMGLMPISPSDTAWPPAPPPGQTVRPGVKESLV
A short description of data set [4]: Plasma concentration in C57/BL6 mouse at 2 mg/kg, sc after 30 mins by LC-MS/MS analysis. It is filed as ADME, organism-based. The conditions noted are these: in vivo, 0.5 h. The gist of the method:
(§1)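 Male C57Bl/6 mice, n = 3 per time point, given a single 2 mg/kg subcutaneous dose. Plasma levels were quantified by LC-MS/MS over time, and pharmacokinetic parameters were derived from the plasma profiles. Data are reported as mean ± SEM for each time point.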

Data set [5] is described as follows: AUCt in C57/BL6 mouse at 2 mg/kg, sc by LC-MS/MS analysis. It is filed as ADME, organism-based. The conditions noted are these: in vivo. Summed up: as §1
For data set [6], the target named is Sodium channel protein type 5 subunit alpha (Homo sapiens, UniProt Q14524). The data set is described as follows: Inhibition of human Nav1.5 expressed in HEK293 cells at holding potential of […] after 10 mins by patchxpress-based electrophysiology assay. It is filed as cell-based.
Data set [7] deals with Sodium channel protein type 8 subunit alpha (Homo sapiens, UniProt Q9UQD0). As to the kind of experiment: Inhibition of human Nav1.6 expressed in HEK293 cells at holding potential of -125 mV […] by patchxpress-based electrophysiology assay. It is filed as cell-based.
The nature of data set [8]: Tmax in C57/BL6 mouse at 2 mg/kg, sc by LC-MS/MS analysis. The data set is classed as ADME, organism-based. The following applies: in vivo. Summed up: as §1
In data set [9] the target is Sodium channel protein type 10 subunit alpha (Homo sapiens, UniProt Q9Y5Y9). The data set is described as follows: Inhibition of human Nav1.8 expressed in HEK293 cells after 10 mins by patchxpress-based electrophysiology. It is filed as cell-based.
A short description of data set [10]: Half life in C57/BL6 mouse at 2 mg/kg, sc by LC-MS/MS analysis. It is filed as ADME, organism-based. The following applies: in vivo. The gist of the method:
as §1

Data set [11] is described as follows: Apparent […] clearance in C57/BL6 mouse at 2 mg/kg, sc by LC-MS/MS analysis. It is filed as ADME, organism-based. The following applies: in vivo. Summed up:
as §1

For data set [12], the system named is Mus musculus. The data set is described as follows: Volume of distribution at steady state in C57/BL6 mouse at 2 mg/kg, sc by LC-MS/MS analysis. It is filed as ADME, organism-based. The following applies: in vivo. The gist of the method:
as §1

A short description of data set [13]: MRT in C57/BL6 mouse at 2 mg/kg, sc by LC-MS/MS analysis. The data set is classed as ADME, organism-based. The conditions noted are these: in vivo. The gist of the method:
as §1

Data set [14] in a line: Cmax in C57/BL6 mouse at 2 mg/kg, sc by LC-MS/MS analysis. It is filed as ADME, organism-based. Details: dose 2 mg/kg, route subcutaneous. The conditions noted are these: in vivo. Summed up:
as §1

pIC50: −log10 of the molar value.

The inhibition in vivo is how much of the control response was suppressed. For orientation: pIC50 means −log10 of the IC50, conventionally taken in molar units. A high value points to a small IC50. What is called AUC(0-t) is the area under the concentration-time curve up to a stated or last time point. A higher AUC(0-t) goes with more exposure. A word on the Tmax: it is the time at which the peak concentration occurs. A word on the half-life: it is the time needed for the level to fall by half in the phase considered. The low end stands for fast loss, the high end for slow loss. In general, CL/F refers to clearance divided by bioavailability, as obtained after extravascular dosing. One may read the MRT as a mean duration of stay, worked out from the concentration-time curve. As a reminder, the Cmax is the peak of the concentration-time curve.

Sodium channel protein type 9 subunit alpha, sequence (Q15858 whole entry): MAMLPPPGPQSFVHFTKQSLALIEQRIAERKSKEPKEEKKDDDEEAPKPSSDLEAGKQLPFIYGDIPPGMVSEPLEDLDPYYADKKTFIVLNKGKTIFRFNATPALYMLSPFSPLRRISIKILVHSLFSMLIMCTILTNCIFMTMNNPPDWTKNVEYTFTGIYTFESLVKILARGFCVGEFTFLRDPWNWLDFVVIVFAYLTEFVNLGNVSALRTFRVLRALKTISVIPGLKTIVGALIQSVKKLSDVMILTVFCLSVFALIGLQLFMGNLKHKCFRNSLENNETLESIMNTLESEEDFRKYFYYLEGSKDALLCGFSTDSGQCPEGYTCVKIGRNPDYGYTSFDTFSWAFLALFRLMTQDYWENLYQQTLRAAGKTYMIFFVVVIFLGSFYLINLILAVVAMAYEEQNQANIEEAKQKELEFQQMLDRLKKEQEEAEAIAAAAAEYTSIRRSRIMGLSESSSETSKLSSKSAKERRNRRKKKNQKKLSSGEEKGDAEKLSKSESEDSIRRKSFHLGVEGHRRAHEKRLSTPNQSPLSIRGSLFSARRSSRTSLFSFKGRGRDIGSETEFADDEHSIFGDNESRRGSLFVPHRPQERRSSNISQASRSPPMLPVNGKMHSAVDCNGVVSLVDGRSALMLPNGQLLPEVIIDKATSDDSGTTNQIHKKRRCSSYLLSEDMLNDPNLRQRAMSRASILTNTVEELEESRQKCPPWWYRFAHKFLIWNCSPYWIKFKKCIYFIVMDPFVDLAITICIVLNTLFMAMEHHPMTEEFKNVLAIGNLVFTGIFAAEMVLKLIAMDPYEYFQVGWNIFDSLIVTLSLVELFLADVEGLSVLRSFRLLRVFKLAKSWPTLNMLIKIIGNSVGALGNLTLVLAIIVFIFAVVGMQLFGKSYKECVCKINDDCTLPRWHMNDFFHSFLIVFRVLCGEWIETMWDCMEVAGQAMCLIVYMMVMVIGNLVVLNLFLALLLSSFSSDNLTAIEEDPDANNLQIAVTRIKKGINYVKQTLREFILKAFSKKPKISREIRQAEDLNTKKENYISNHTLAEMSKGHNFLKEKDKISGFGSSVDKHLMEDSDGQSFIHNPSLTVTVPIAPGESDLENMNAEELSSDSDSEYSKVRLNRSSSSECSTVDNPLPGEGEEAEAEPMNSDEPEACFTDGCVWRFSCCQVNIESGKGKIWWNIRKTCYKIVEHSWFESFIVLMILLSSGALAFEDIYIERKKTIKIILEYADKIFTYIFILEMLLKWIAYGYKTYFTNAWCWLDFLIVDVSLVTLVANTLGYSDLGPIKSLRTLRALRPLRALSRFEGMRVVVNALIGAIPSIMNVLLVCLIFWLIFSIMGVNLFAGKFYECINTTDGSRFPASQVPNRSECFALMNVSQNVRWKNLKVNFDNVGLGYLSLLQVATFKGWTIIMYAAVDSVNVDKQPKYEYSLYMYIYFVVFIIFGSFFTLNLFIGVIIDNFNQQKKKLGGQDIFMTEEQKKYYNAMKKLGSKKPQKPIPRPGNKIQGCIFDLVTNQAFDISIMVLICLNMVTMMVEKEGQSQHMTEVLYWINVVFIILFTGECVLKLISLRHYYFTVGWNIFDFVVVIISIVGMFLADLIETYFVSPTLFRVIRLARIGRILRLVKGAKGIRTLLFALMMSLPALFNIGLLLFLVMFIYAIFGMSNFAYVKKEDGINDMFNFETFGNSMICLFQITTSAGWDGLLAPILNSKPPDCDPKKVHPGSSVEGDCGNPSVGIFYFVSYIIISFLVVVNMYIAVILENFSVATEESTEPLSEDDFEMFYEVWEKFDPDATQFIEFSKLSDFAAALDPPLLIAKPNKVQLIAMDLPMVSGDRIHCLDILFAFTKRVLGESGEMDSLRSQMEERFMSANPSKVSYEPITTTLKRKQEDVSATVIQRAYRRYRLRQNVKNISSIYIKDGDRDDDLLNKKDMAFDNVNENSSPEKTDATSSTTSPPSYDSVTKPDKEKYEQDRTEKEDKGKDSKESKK

`CN(C)CCOC(c1ccccc1)c1ccccc1` [DIPHENHYDRAMINE]: the inhibition in vivo at 10 mg/kg in the data set with Mus musculus [1] is 89.7%.
As for `C#CC[C@H](N)C(=O)N[C@@H](Cc1ccc(O)cc1)C(=O)N[C@H]1CSSC[C@@H]2NC(=O)[C@@H]3CSSC[C@@H](C(=O)N[C@@H](CCCNC(=N)N)C(=O)N[C@@H](CCCCN)C(=O)N[C@@H](CCC(=O)O)C(=O)N[C@@H](Cc4c[nH]c5ccccc45)C(N)=O)NC(=O)[C@H](Cc4c[nH]c5ccccc45)NC(=O)[C@H](CC(C)C)NC(=O)[C@H](CCCCN)NC(=O)[C@H](CSSC[C@H](NC(=O)[C@H]([C@@H](C)O)NC(=O)[C@H](Cc4c[nH]c5ccccc45)NC(=O)[C@H](CCCC)NC(=O)[C@H](Cc4c[nH]c5ccccc45)NC(=O)[C@H](CCCCN)NC(=O)[C@H](CCC(N)=O)NC1=O)C(=O)N[C@@H](CC(=O)O)C(=O)N[C@@H](CO)C(=O)N[C@@H](CCCCN)C(=O)N[C@@H](CCCNC(=N)N)C(=O)N[C@@H](C)C(=O)N3)NC(=O)[C@H](CCCNC(=N)N)NC(=O)[C@H](CC(C)C)NC(=O)CNC(=O)[C@H](CCC(=O)O)NC2=O`, the negative-log IC50 (pIC50) in data set [2] was 9.70; in data set [3], 7.04.
The matching figures for `C#CC[C@H](N)C(=O)N[C@@H](Cc1ccc(O)cc1)C(=O)N[C@H]1CSSC[C@@H]2NC(=O)[C@@H]3CSSC[C@@H](C(=O)N[C@@H](CCCNC(=N)N)C(=O)N[C@@H](CCCCN)C(=O)N[C@@H](CCC(=O)O)C(=O)N[C@H](C(N)=O)[C@@H](C)CC)NC(=O)[C@H](Cc4c[nH]c5ccc(Cl)cc45)NC(=O)[C@H](CC(C)C)NC(=O)[C@H](CCCCN)NC(=O)[C@H](CSSC[C@H](NC(=O)[C@H]([C@@H](C)O)NC(=O)[C@H](Cc4c[nH]c5ccccc45)NC(=O)[C@H](CCCC)NC(=O)[C@H](Cc4c[nH]c5ccccc45)NC(=O)[C@H](CCCCN)NC(=O)[C@H](CCC(N)=O)NC1=O)C(=O)N[C@@H](CC(=O)O)C(=O)N[C@@H](CO)C(=O)N[C@@H](CCCCN)C(=O)N[C@@H](CCCNC(=N)N)C(=O)N[C@@H](C)C(=O)N3)NC(=O)[C@H](CCCNC(=N)N)NC(=O)[C@H](CC(C)C)NC(=O)CNC(=O)[C@H](CCC(=O)O)NC2=O`: 8.51 and 7.64.
For the compound `C#CC[C@H](N)C(=O)N[C@@H](Cc1ccc(O)cc1)C(=O)N[C@H]1CSSC[C@@H]2NC(=O)[C@@H]3CSSC[C@@H](C(=O)N[C@@H](CCCNC(=N)N)C(=O)N[C@@H](CCCCN)C(=O)N[C@@H](CCC(=O)O)C(=O)N[C@H](C(N)=O)[C@@H](C)CC)NC(=O)[C@H](Cc4c[nH]c5ccc(Br)cc45)NC(=O)[C@H](CC(C)C)NC(=O)[C@H](CCCCN)NC(=O)[C@H](CSSC[C@H](NC(=O)[C@H]([C@@H](C)O)NC(=O)[C@H](Cc4c[nH]c5ccccc45)NC(=O)[C@H](CCCC)NC(=O)[C@H](Cc4c[nH]c5ccccc45)NC(=O)[C@H](CCCCN)NC(=O)[C@H](CCC(N)=O)NC1=O)C(=O)N[C@@H](CC(=O)O)C(=O)N[C@@H](CO)C(=O)N[C@@H](CCCCN)C(=O)N[C@@H](CCCNC(=N)N)C(=O)N[C@@H](C)C(=O)N3)NC(=O)[C@H](CCCNC(=N)N)NC(=O)[C@H](CC(C)C)NC(=O)CNC(=O)[C@H](CCC(=O)O)NC2=O`, the Drug uptake result in [4] was “Active”. The area under the curve AUC(0-t) in data set [5] was determined as 3.44 µM·h. Besides, the pIC50 is 6.59 in data set [6]; 7.18 in [7]; 6.29 in [9]; 9.59 in data set [2]; 7.28 in [3]. Moreover, the time to peak (Tmax) in [8] is 0.5 h. In data set [10], this compound gave a half-life of 2.38 h. In data set [11], the apparent clearance CL/F is 2.57 mL/min/kg. The compound also yielded a Vdss in the data set on Mus musculus [12] of 0.547 L/kg. The compound also came in with a mean residence time MRT in data set [13] of 3.55 h. In data set [14], this compound gave a maximum concentration (Cmax) of 892 nM.
For the compound `C#CC[C@H](NC(=O)[C@@H](N)CCC(=O)O)C(=O)N[C@H]1CSSC[C@@H]2NC(=O)[C@@H]3CSSC[C@@H](C(=O)N[C@@H](CCCNC(=N)N)C(=O)N[C@@H](CCCCN)C(=O)N[C@@H](CCC(=O)O)C(=O)N[C@H](C(N)=O)[C@@H](C)CC)NC(=O)[C@H](Cc4c[nH]c5ccc(Br)cc45)NC(=O)[C@H](CC(C)C)NC(=O)[C@H](CCCCN)NC(=O)[C@H](CSSC[C@H](NC(=O)[C@H]([C@@H](C)O)NC(=O)[C@H](Cc4c[nH]c5ccccc45)NC(=O)[C@H](CCCC)NC(=O)[C@H](Cc4c[nH]c5ccccc45)NC(=O)[C@H](CCCCN)NC(=O)[C@H](CCC(N)=O)NC1=O)C(=O)N[C@@H](CC(=O)O)C(=O)N[C@@H](CCC(=O)O)C(=O)N[C@@H](CCCCN)C(=O)N[C@@H](CCCNC(=N)N)C(=O)N[C@@H](C)C(=O)N3)NC(=O)[C@H](CCCNC(=N)N)NC(=O)[C@H](CC(C)C)NC(=O)CNC(=O)[C@H](CCC(=O)O)NC2=O`, the results for the negative logarithm of the IC50 (pIC50) in data set [2] and in [3] were 8.60 and 7.05, respectively.
The matching figures for `C#CC[C@H](N)C(=O)N[C@@H](Cc1ccc(O)cc1)C(=O)N[C@H]1CSSC[C@@H]2NC(=O)[C@@H]3CSSC[C@@H](C(=O)N[C@@H](CCCNC(=N)N)C(=O)N[C@@H](CCCCN)C(=O)N[C@@H](CCC(=O)O)C(=O)N[C@H](C(N)=O)[C@@H](C)CC)NC(=O)[C@H](Cc4c[nH]c5ccccc45)NC(=O)[C@H](CC(C)C)NC(=O)[C@H](CCCCN)NC(=O)[C@H](CSSC[C@H](NC(=O)[C@H]([C@@H](C)O)NC(=O)[C@H](Cc4c[nH]c5ccccc45)NC(=O)[C@H](CCCC)NC(=O)[C@H](Cc4ccccc4)NC(=O)[C@H](CCCCN)NC(=O)[C@H](CCC(N)=O)NC1=O)C(=O)N[C@@H](CC(=O)O)C(=O)N[C@@H](CO)C(=O)N[C@@H](CCCCN)C(=O)N[C@@H](CCCNC(=N)N)C(=O)N[C@@H](C)C(=O)N3)NC(=O)[C@H](CCCNC(=N)N)NC(=O)[C@H](CC(C)C)NC(=O)CNC(=O)[C@H](CCC(=O)O)NC2=O`: 8.89 and 7.28.
Consider `C#CC[C@H](NC(=O)[C@@H](N)CCC(=O)O)C(=O)N[C@H]1CSSC[C@@H]2NC(=O)[C@@H]3CSSC[C@@H](C(=O)N[C@@H](CCCNC(=N)N)C(=O)N[C@@H](CCCCN)C(=O)N[C@@H](CCC(=O)O)C(=O)N[C@H](C(N)=O)[C@@H](C)CC)NC(=O)[C@H](Cc4c[nH]c5ccc(Br)cc45)NC(=O)[C@H](CC(C)C)NC(=O)[C@H](CCCCN)NC(=O)[C@H](CSSC[C@H](NC(=O)[C@H]([C@@H](C)O)NC(=O)[C@H](Cc4c[nH]c5ccccc45)NC(=O)[C@H](CCCC)NC(=O)[C@H](Cc4c[nH]c5ccccc45)NC(=O)[C@H](CCCCN)NC(=O)[C@H](CCC(N)=O)NC1=O)C(=O)N[C@@H](CC(=O)O)C(=O)N[C@@H](CO)C(=O)N[C@@H](CCC(=O)O)C(=O)N[C@@H](CCCNC(=N)N)C(=O)N[C@@H](C)C(=O)N3)NC(=O)[C@H](CCCNC(=N)N)NC(=O)[C@H](CC(C)C)NC(=O)CNC(=O)[C@H](CCC(=O)O)NC2=O`, for which the pIC50 is 9.30 in data set [2] and 7.14 in [3].

Values taken from ChEMBL document CHEMBL4152382, “Discovery of Tarantula Venom-Derived NaV1.7-Inhibitory JzTx-V Peptide 5-Br-Trp24 Analogue AM-6120 with Systemic Block of Histamine-Induced Pruritis” (J Med Chem, 2018).
